{
  "source": "paper PMC5531262",
  "about": "(Messenger (Los Angeles, Calif. : Print), 2016)",
  "type_in_all_cases": "biochemical, Lytechinus pictus",
  "key": {"[1]": {"test_system": "IP3-induced Ca^2+ release (IP3Rs)", "assay": "IP3-induced Ca^2+ release in sea urchin egg homogenate", "summary_of_the_method": "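Lytechinus pictus egg homogenate (GluIM, pH 7.2, with ATP-regenerating system) diluted 20-fold over 3 h at 17°C to 2.5% v/v. Fluo-3 3 μM final, ex 506/em 526 nm, stirred cuvette. Test compound or DMSO preincubated 2 min, then sub-maximal IP3 chosen from a dose-response curve. Signal calibrated to [Ca2+] with 0.5 mM EGTA then 10 mM CaCl2. Sigmoidal fit; mean ± SEM, n = 4–7.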"}, "[2]": {"test_system": "cADPR-induced Ca^2+ release (RyRs)", "assay": "cADPR-induced Ca^2+ release in sea urchin egg homogenate", "summary_of_the_method": "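Egg homogenate from Lytechinus pictus diluted 20-fold over 3 h at 17°C in GluIM with ATP regeneration; 3 μM Fluo-3 final, calibrated with EGTA/CaCl2. Test compound or DMSO preincubated 2 min before 0.3 μM cADPR (sub-maximal). For the time course, 30 μM test compound was preincubated 10–120 s. cADPR concentration-response was run after 2 min with 30 μM or DMSO. Sigmoidal fits; mean ± SEM, n = 4–9.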"}, "[3]": {"test_system": "caffeine-induced Ca^2+ release (RyRs)", "assay": "caffeine-induced Ca^2+ release in sea urchin egg homogenate", "conditions": "10 mM caffeine", "summary_of_the_method": "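Lytechinus pictus egg homogenate loaded with Ca2+ by 20-fold dilution over 3 h at 17°C in GluIM plus ATP-regenerating system; Fluo-3 3 μM final, stirred cuvette, ex 506/em 526 nm. Test compound preincubated 2 min, then 10 mM caffeine. Fluorescence converted to [Ca2+] using 0.5 mM EGTA and 10 mM CaCl2 for Fmin/Fmax. Sigmoidal concentration-response fit; mean ± SEM, n = 4–7.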"}},
  "note": "Where “and” joins values, the source holds several entries; their conditions need not be identical. Equal entries are not always repeated.",
  "data": [
    {"smiles": "O=P(O)(O)O[C@@H]1[C@H](O)[C@H](O)[C@@H](OP(=O)(O)O)[C@H](OP(=O)(O)O)[C@H]1O", "note": "[IP3, inositol 1,4,5-trisphosphate]", "values": [
      {"measurement": "raw control ∆[Ca^2+] with IP3", "setting": "[1]; sub-maximal IP3, no inhibitor", "value": "94 ± 1", "unit": "nM"}
    ]},
    {"smiles": "c1ccc(CN(CCN(Cc2ccccn2)Cc2ccccn2)Cc2ccccn2)nc1", "note": "[TPEN, N,N,N’,N’- tetrakis(2-pyridylmethyl)ethylenediamine]", "values": [
      {"measurement": "effect on cADPR-induced Ca^2+ release", "setting": "[2]; preincubation 2 minutes, then 0.3 μM cADPR, magnitude and kinetics", "value": "inhibited cADPR-induced Ca^2+ release"}
    ]},
    {"smiles": "N=c1c2ncn3c2ncn1[C@@H]1O[C@H](COP(=O)(O)OP(=O)(O)OC[C@H]2O[C@@H]3[C@H](O)[C@@H]2O)[C@@H](O)[C@H]1O", "note": "[cADPR]", "values": [
      {"measurement": "raw control response ∆[Ca^2+] with cADPR", "setting": "[2]; 0.3 μM cADPR, no inhibitor", "value": "72 ± 5 nM and 76 ± 4 nM and 72 ± 4 nM and 85 ± 3 nM and 75 ± 4 nM"},
      {"measurement": "EC50", "setting": "[2]; read-out: EC50 of cADPR for Ca^2+ release (concentration-response curve), sea urchin egg homogenate, Fig. 2b", "value": "~250", "unit": "nM"}
    ]},
    {"smiles": "Cn1c(=O)c2c(ncn2C)n(C)c1=O", "note": "[caffeine]", "values": [
      {"measurement": "raw control ∆[Ca^2+] with caffeine", "setting": "[3]; no inhibitor", "value": "80 ± 5", "unit": "nM"}
    ]},
    {"smiles": "COc1ccccc1OCCNCC(O)COc1cccc2[nH]c3ccccc3c12", "note": "(stereo not drawn) [carvedilol]", "values": [
      {"measurement": "inhibition of cADPR-induced Ca^2+ release (extent)", "setting": "[2]; 0.3 μM cADPR, extent of inhibition at high carvedilol concentration", "value": "> 80", "unit": "%"},
      {"measurement": "time of preincubation to maximal suppression of cADPR-induced Ca^2+ release", "setting": "[2]; carvedilol 30 μM, no further inhibition at longer incubations", "value": "≤ 10", "unit": "s"},
      {"measurement": "inhibition of IP3-induced Ca^2+ release (extent)", "setting": "[1]; sub-maximal IP3, preincubation 2 minutes, Fig. 4", "value": 47, "unit": "%"},
      {"measurement": "inhibition of caffeine-induced Ca^2+ release (extent)", "setting": "[3]; preincubation 2 minutes", "value": "> 80", "unit": "%"}
    ]}
  ]
}
